Measured values from paper PMC11303814 (Nature Communications, 2024).
Where a chain is given by its changes, count along the chain named. “Also recorded” adds a separate entry of the source.

What was measured:
[1] = target: T1, rP2X7 triple mutant (R125A/Q143A/I214A) (Rattus norvegicus, UniProt Q64663, I214A/Q143A/R125A); experiment: TEVC efficacy experiments, triple mutant rP2X7 in oocytes; type: cell-based; conditions: identical concentrations
T1 sequence (Q64663 1-595 R125A/Q143A/I214A): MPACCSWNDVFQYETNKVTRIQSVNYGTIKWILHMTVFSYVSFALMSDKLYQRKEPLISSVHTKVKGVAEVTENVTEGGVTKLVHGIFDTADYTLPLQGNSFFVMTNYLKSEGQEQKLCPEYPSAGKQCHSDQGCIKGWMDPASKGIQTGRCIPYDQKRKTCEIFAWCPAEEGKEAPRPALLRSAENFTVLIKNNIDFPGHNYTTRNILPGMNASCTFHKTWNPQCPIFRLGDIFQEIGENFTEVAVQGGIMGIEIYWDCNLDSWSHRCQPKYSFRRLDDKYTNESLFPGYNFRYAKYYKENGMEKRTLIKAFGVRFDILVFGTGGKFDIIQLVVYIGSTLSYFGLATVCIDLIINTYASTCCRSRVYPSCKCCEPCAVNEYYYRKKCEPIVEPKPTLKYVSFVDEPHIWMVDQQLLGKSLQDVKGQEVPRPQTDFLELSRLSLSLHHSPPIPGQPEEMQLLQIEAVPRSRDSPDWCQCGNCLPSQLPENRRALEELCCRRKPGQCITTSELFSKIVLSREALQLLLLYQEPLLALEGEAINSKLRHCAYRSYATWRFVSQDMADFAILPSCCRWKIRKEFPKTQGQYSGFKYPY
Method in brief: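 Oocytes expressing rP2X7 (~20 h after mRNA injection), TEVC in pH 7.4 HEPES/flufenamic acid buffer. Each oocyte first received 100 µM ATP as the normalization reference, then sequentially 50 µM ATP, 50 µM BzATP, 100 µM ATP and 100 µM BzATP, with buffer washout to baseline between applications. Normalized currents are from triplicates per concentration per construct; mean ± SD.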

[2] = target: T2, biotinylated rP2X7 (Rattus norvegicus, UniProt Q64663); experiment: Bio-layer interferometry; type: binding; conditions: for rate constant for association (ka) / rate constant for dissociation (kd): 30 °C, PBS pH 7.4, 0.5 mM DDM, 1:1 Langmuir global fit, mean ± SD of three
T2 sequence (Q64663 1-595): T1 sequence (Q64663 1-595 R125A/Q143A/I214A) with A125R, A143Q, A214I
Method in brief: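 Full-length rat P2X7 expressed in HEK293 GnTI cells by BacMam, purified in DDM/CHS (TALON, SEC), then biotinylated with NHS-PEG12-biotin at pH 8.0, 23 °C, 60 min. Loaded at 50 µg/ml onto streptavidin tips, blocked with biocytin. Threefold agonist dilutions (ATP 30–0.12 µM; BzATP 3.3–0.014 µM): 90 s association, 300 s (ATP) or 800 s (BzATP) dissociation. Double reference subtraction used biocytin sensors and zero analyte. KD = kd/ka.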

[3] = target: T3, full-length wild-type rP2X7 (Rattus norvegicus, UniProt Q64663); experiment: TEVC dose response; type: cell-based; conditions: WT rP2X7, TEVC
T3 sequence (Q64663 1-595): T1 sequence (Q64663 1-595 R125A/Q143A/I214A) with A125R, A143Q, A214I
Method in brief: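 TEVC was run on Xenopus oocytes ~20 h after injection of wild-type or mutant rP2X7 mRNA, in pH 7.4 HEPES buffer with 0.1 mM flufenamic acid. Receptors were facilitated at 100 µM before recording. Dilution series: ATP 1.5 mM–2 µM (7 points), BzATP 300–0.14 µM (8 points). Responses were normalized to the largest concentration, fitted by nonlinear regression for EC50, and averaged across triplicates (mean ± SD).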

[4] = target: zebra fish P2X4; conditions: cited from earlier work
[5] = target: human P2X3; conditions: cited from earlier work

Compound	efficacy (agonist character, current amplitude) [1]	rate constant for association (ka) ([2]; BLI)	rate constant for dissociation (kd) ([2]; BLI)	higher binding affinity (KD) than ATP ([2]; BLI, rP2X7)	higher apparent affinity than ATP (EC50 ratio) [3]	Kd [4]	affinity for rP2X7 lower than that of human P2X3 ([2]; KD rP2X7 vs human P2X3)	affinity for rP2X7 lower than that of zebra fish P2X4 ([2]; KD rP2X7 vs zebra fish P2X4)	Kd [5]
BzATP	equivalent agonists in terms of efficacy; also recorded: equal current amplitudes	3.7 ± 1.0 x10^5 M^−1s^−1	2.6 ± 1.0 x10^−3 s^−1	~ 70 fold	~ 28 fold	–	–	–	–
Nc1ncnc2c1ncn2[C@@H]1O[C@H](COP(=O)(O)OP(=O)(O)OP(=O)(O)O)[C@@H](O)[C@H]1O [ATP]	equivalent agonists in terms of efficacy; also recorded: equal current amplitudes	9.4 ± 2.4 x10^4 M^−1s^−1	5.1 ± 2.5 x10^−2 s^−1	–	–	11.6 ± 1.7 nM	approximately 190 fold	~46 fold	2.8 ± 0.1 nM
